# NS3 helicase inh: inhibitors of HCV NS3 helicase, primary screen, biochemical, Cy5 molecular beacon fluorescence; NS3 helicase DNA unwinding; inhibition, % at 10.9 µM; hit rate 0.56% among 290,000;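 active means inhibition above the mean of all tested compounds plus 3 SD, set per campaign, cut at about 35% in these data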;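 further: 0% = DMSO wells and 100% = thioflavine S control wells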
#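 System: NS3 helicase fragment of HCV / Schedule: 1 h at 25 °C / Control set: DMSO alone as 0% and 110 µM thioflavine S as 100% / Reagent: Cy5/quencher beacon DNA duplex and ATP to start / Technique: Cy5 fluorescence / Replication: singlicate / Evaluation: % inhibition of end-to-start signal ratio versus controls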
# EBNA-1 inh: EBNA-1 DNA-binding inhibitors, primary screen, biochemical, fluorescence polarization | hit rate 0.34% among 300,000 | inhibition, % at 14.8 µM | AID 1950, 2009; in the data active means inhibition above about 28%
# PABP FP inh: PABP poly(A) RNA binding inhibitors, primary screen, biochemical, fluorescence polarization, uHTS; inhibition, % at 35 µM; Polyadenylate-binding protein 1 (Homo sapiens), P11940; AID 2014, 2009; hit rate 1% among 290,000;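 further: calls also rest on retests at 20 µM and on dose response follow-up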
# Target sequence (P11940 whole entry, looked up): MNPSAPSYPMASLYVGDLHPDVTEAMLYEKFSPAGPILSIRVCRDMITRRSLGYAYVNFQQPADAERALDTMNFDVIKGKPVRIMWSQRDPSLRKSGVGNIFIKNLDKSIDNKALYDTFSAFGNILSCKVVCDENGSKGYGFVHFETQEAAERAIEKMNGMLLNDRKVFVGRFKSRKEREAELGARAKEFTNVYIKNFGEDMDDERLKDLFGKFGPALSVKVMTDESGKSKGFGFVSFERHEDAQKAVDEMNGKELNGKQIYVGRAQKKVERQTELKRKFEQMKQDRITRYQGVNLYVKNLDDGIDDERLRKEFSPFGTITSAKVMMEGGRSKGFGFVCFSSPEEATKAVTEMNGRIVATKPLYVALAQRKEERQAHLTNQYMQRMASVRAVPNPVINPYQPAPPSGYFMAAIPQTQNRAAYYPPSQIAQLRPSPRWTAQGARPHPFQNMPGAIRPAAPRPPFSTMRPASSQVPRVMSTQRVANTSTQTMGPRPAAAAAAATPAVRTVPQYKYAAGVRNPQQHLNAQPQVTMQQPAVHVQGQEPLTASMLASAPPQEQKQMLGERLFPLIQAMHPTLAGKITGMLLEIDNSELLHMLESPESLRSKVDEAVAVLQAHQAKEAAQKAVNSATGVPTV
# ZTA counter: blocks Epstein-Barr virus ZTA, an EBNA-1 counter-screen | P03206 | ZTA-DNA binding, fluorescence polarization | inhibition, % at 11 µM | hit rate 0.15% among 320,000; in the data active means inhibition above about 33%
# PABP1 MLLE inh: inhibitors of PABP1 MLLE–PAM2 peptide binding, primary screen, biochemical, fluorescence polarization, FITC-PAM2, GST-MLLE; inhibition, % at 20 µM; Polyadenylate-binding protein 1 (Homo sapiens), P11940; hit rate 0.36% among 360,000; in the data active means inhibition above about 35%, passing the limit was not always enough;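 further: plate controls were DMSO wells with GST-MLLE for no effect and wells lacking GST-MLLE protein for full effect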
# eIF4H inh: human eIF4H binding inhibitors, primary screen, translation initiation inhibitor project, biochemical, uHTS, fluorescence polarization; Eukaryotic translation initiation factor 4H (Homo sapiens), Q15056; eIF4H fluorescence polarization binding assay; inhibition, % at 35 µM; hit rate 0.94% among 290,000;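 further: calls also rest on retests at 20 µM and on dose response follow-up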
# The depositor's hits bear a star; ? = inconclusive; / = no result given; + = active, no number. The list is not random: actives were taken first. Their share in the collection is about 2.1%. Unless noted, how the calls were made is not given here.
SMILES,NS3 helicase inh,EBNA-1 inh,PABP FP inh,ZTA counter,PABP1 MLLE inh,eIF4H inh
CCOP(=O)(OCC)/C(C#N)=C/c1cc(OC)ccc1OC,11,/,6,/,13,1
COc1cccc2c1OCC(CN1CCN(Cc3ccccc3F)C(CCO)C1)=C2 (configuration not stated),9,+,8,130*,8,-8
Cc1ccc(S(=O)(=O)NNC(=O)c2cccnc2)cc1,3,10,16,-5,0,8
O=C(Nc1cccc(C(=O)N2CCN(c3ccccc3)CC2)c1)c1ccco1,2,1,7,6,2,14
Oc1ccc(O)c(Cc2nc3ccccc3s2)c1,13,6,6.5*,-8,-4,82*
COc1ccc(CC(=O)N2N=C(C)CC2(O)c2cccnc2)cc1OC (configuration not stated),-8,-1,-4,9,15,-16
Cc1nc(NC(=S)NC(=O)c2ccco2)sc1C(=O)N(C)C,9,-9,4,-18,41*,-4
CC(C)Oc1cccc(C(=O)C2CCCN(C(=O)c3csnn3)C2)c1 (configuration not stated),-2,-7,-2,-23,15,-8
Cc1[nH]n(C(N)=S)c(=O)c1N=Nc1ccc(S(=O)(=O)N2CCCC2)cc1,5,-4,-10,1,42*,2
N#Cc1ccsc1NC(=O)CN1CCN(c2ccc(O)cc2)CC1,10,-14,2,2,-21,98*
O=C(CCN1C(=O)COc2ccccc21)NCCCN1CCN(c2ccccc2F)CC1,-6,-5,-6,18,7,-16
COc1cccc(CNn2cnnc2)c1O,0,-11,-1,-4,4,-12
COc1ccc(/C=C/C(=O)c2c(O)cc(C)oc2=O)c(OC)c1,11,6,58*,-2,-93,?
N#C/C(=C\c1cn(CCOc2ccccc2)c2ccccc12)C(=O)NCc1cccs1,1,37*,-1,-5,6,-7
Nc1cccc2cnccc12,9,-2,52,0,1,88*
O=[N+]([O-])c1cc2ccccc2c(O)c1O,/,/,/,/,41*,/
Fc1ccc(-n2c(-c3ccco3)nc3nc4ccccc4nc32)cc1,8,1,94*,-18,-32,86*
O=C(C1CC(=O)N(c2ccc3c(c2)OCCO3)C1)N1CCN(Cc2ccccc2)CC1 (configuration not stated),/,/,/,4,-10,/
Cc1cc(C)cc(NC(=O)c2sc3nc(C)cc(C)c3c2N)c1,6,8,-4,20,25,-3
COc1ccc(S(=O)(=O)N2CCCN(Cc3cccc(F)c3)CC2)cc1,-6,-10,-2,4,-3,2
O=C1CCCC2=C1Sc1ccccc1N2,-9,1,36,11,43*,43
COC(=O)/C=C1\SC(=Nc2ccc(OC)cc2)NC1=O,1,-2,-2,6,-55,-3
O=[N+]([O-])c1ccc(C2NS(=O)(=O)N=C3CCCCCN32)cc1 (configuration not stated),4,-5,-1,-12,13,0
CC(Oc1ccc2c3c(c(=O)oc2c1)CCC3)C(=O)NCCN1CCOCC1 (configuration not stated),12,-16,-6,-15,4,-3
Cc1cc(=O)n2nc(N3CCC(C(=O)NC(C)c4ccccc4)CC3)sc2n1 (configuration not stated),-2,1,4,-2,-2,2
CNC(=S)SCCOc1ccccc1,1,-4,-1,7,36*,-19
Cc1ccccc1Cn1cccc1/C=C1/C(=N)N2C=CSC2=NC1=O,3,-4,100*,-10,-45,66*
O=C(Nc1ccc2nc(-c3ccco3)[nH]c2c1)c1ccco1,-4,0,26*,8,12,61
